Assay results published in ChEMBL document CHEMBL3808288, “Identification and in Vivo Evaluation of Liver X Receptor β-Selective Agonists for the Potential Treatment of Alzheimer's Disease” (J Med Chem, 2016).
≈ marks a conversion by molar mass, not a printed value. Calls of active or inactive are those of the source. The calls are words filed in the database; no cut-off is given here.

Experiments:
[1] = biological target: T1, Oxysterols receptor LXR-alpha (Homo sapiens, UniProt Q13133); assay: Agonist activity at GST-tagged LXRalpha-LBD (unknown origin) by LanthaScreen TR-FRET liver X receptor coactivator assay
T1 sequence (Q13133 whole entry): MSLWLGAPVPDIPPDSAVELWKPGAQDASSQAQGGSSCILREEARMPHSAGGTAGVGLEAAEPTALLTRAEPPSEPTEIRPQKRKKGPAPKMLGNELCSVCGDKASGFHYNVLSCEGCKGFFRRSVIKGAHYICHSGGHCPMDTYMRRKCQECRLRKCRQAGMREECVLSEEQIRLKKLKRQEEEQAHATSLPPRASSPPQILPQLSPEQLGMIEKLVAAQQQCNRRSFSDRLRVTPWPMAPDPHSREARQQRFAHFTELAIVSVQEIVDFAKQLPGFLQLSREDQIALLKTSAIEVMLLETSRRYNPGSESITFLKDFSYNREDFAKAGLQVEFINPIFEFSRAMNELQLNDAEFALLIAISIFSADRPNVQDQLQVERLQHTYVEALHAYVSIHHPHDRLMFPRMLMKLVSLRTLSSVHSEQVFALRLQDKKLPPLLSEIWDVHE
Summary of the method: (§1)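 Cofactor recruitment assay using the ligand binding domains of LXRβ or LXRα. The read-out was EC50 and Emax, with Emax relative to a full agonist control.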

[2] = biological target: T2, Oxysterols receptor LXR-beta (Homo sapiens) (UniProt P55055); assay: Agonist activity at GST-tagged LXRbeta-LBD (unknown origin) by LanthaScreen TR-FRET liver X receptor coactivator assay relative to T1317; summary of the method: as §1
T2 sequence (whole entry): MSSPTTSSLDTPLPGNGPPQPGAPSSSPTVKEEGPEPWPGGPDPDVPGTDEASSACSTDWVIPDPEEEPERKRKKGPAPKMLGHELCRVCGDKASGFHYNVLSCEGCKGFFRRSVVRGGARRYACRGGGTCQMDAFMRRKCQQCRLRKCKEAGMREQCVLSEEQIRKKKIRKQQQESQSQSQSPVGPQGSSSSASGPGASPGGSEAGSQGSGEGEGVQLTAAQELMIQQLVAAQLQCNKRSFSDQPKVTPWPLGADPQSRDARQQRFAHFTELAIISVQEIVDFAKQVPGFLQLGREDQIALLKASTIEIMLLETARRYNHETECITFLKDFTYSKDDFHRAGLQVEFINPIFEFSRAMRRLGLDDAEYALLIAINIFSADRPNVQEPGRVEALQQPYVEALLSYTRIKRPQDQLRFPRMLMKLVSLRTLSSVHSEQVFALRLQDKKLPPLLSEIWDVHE

[3] = biological target: T3, Oxysterols receptor LXR-alpha (Homo sapiens) (UniProt Q13133); assay: (§2) Agonist activity at LXRalpha (unknown origin) expressed in human HepG2 cells co-expressing ABCA1 promoter measured after 48 hrs by cell-based transactivation assay
T3 sequence (whole entry): T1 sequence (Q13133 whole entry)

[4] = biological target: T1, Oxysterols receptor LXR-alpha; assay: as §2
[5] = biological target: T4, Oxysterols receptor LXR-beta (Homo sapiens, UniProt P55055); assay: Agonist activity at GST-tagged LXRbeta-LBD (unknown origin) by LanthaScreen TR-FRET liver X receptor coactivator assay; summary of the method: as §1
T4 sequence (P55055 whole entry): T2 sequence (whole entry)

[6] = biological target: T2, Oxysterols receptor LXR-beta (Homo sapiens); assay: (§3) Agonist activity at LXRbeta (unknown origin) expressed in human H4 cells co-expressing ABCA1 promoter measured after 48 hrs by cell-based transactivation assay
[7] = biological target: T4, Oxysterols receptor LXR-beta; assay: as §3
[8] = biological target: T3, Oxysterols receptor LXR-alpha (Homo sapiens); assay: Agonist activity at GST-tagged LXRalpha-LBD (unknown origin) by LanthaScreen TR-FRET liver X receptor coactivator assay T1317; summary of the method: as §1
Rhesus monkey [9] = assay: Increase in apoE level in plasma of rhesus monkey at 5 mg/kg, po administered for 2 weeks; assay type: functional, organism-based; settings: Macaca mulatta
Rhesus monkey [10] = assay: Increase in apoE level in CSF of rhesus monkey at 5 mg/kg, po administered for 2 weeks; assay type: functional, organism-based; settings: Macaca mulatta
Summary of the method: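 Rhesus monkeys were dosed orally once daily for 2 weeks after randomisation on baseline lipids, liver enzymes and liver fat. CSF was taken by lumbar puncture at baseline and at trough after the last dose, and apoE was measured against baseline.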

Rhesus monkey [11] = assay: Increase in hepatic fat content in rhesus monkey at 5 mg/kg, po qd for 2 weeks by magnetic resonance spectroscopic imaging method relative to vehicle control; assay type: ADME, organism-based, Macaca mulatta; settings: in vivo, 336 h
Cynomolgus monkey = assay: Increase in triglycerides level in cynomolgus monkey liver at >= 3 mg/kg, po qd administered for 2 weeks; assay type: ADME, organism-based, Macaca fascicularis; settings: in vivo, 336 h
[12] = Solubility of the compound at pH 2; assay type: physicochemical; settings: buffer

Compound	EC50 [1] [nM]	Emax [2] [%]	Emax [3] [%]	EC50 [4] [nM]	EC50 [5] [nM]	Emax [6] [%]	EC50 [7] [nM]	Emax [8] [%]	Activity (Rhesus monkey [9])	Activity (Rhesus monkey [10])	fold change (FC) (Rhesus monkey [11])	Activity (Cynomolgus monkey)	solubility [12] [µM]
CN(C)C(=O)c1ccc(-c2cnc(N3CCN(C(=O)OC(C)(C)C)CC3)c(C#N)c2)cc1Cl	1480	106	40	280	940	103	770	50	–	–	–	–	–
CC(C)(O)CNC(=O)Nc1ccc(C(=O)N2CCN(Cc3ccc(C(O)(C(F)(F)F)C(F)(F)F)cc3)CC2)cc1F	–	–	–	–	–	–	–	–	Active	inactive	4	Toxic	–
CN(C)C(=O)c1ccc(-c2cnc(N3CCN(C(=O)[C@](O)(c4ccccc4)C(F)(F)F)CC3)c(C#N)c2)cc1Cl	41	67	66	45	8	64	7	62	–	–	–	–	3 (≈ 1.72 µg/mL)
